Only some compounds are listed: those with a hit (about 4.8% of all), similar ones and a draw of the others.
CSC inhib: cancer stem cell viability inhibitors, primary screen, luminescence | cancer stem cell-like cells viability | inhibition, % at 7.5 µM | 300,000 tested, 1.1% active | AID 2717, 2010; in the data active = inhibition above about 75%; tested in HMLE shEcad cells
UPR XBP1 act: activators of adaptive XBP1 UPR arm, primary screen, cell-based, CHO-XBP1 luciferase reporter, luminescence, uHTS. IRE1-XBP1 UPR activation; percent of tunicamycin response, DMSO as zero. activation, % at 20 µM. 330,000 tested, 0.33% active. AID 463104, 2010;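 active = versus positive control, 20 µM dose yields 30% or more activation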;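 also: 100% = tunicamycin at 10 µg/mL and 0% = DMSO only wells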
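Assay system: IRE1-XBP1 luciferase reporter CHO line. Input: 1000 cells/well. Buffer or medium: F12 with 10% serum. Doses: 20 µM, 1% DMSO. Times: overnight seeding at 37 °C, 6 h compound treatment at 37 °C. Technique: Steady-Glo luciferase glow luminescence, 10 min after reagent addition.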
Mdm2-MdmX inh: inhibitors of human Mdm2-MdmX association, primary screen, cell-based, luminescence, split luciferase, SaOS-2, uHTS; SaOS-2 split-luciferase Mdm2/MdmX complementation; inhibition, % at 8 µM; 330,000 tested, 3% active; AID 485346, 2010; Protein Mdm4 (Homo sapiens) + E3 ubiquitin-protein ligase Mdm2 (Homo sapiens), …;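 active = inhibition of at least 50% at 8 µM in the primary screen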
Target sequence (O15151 whole entry, looked up): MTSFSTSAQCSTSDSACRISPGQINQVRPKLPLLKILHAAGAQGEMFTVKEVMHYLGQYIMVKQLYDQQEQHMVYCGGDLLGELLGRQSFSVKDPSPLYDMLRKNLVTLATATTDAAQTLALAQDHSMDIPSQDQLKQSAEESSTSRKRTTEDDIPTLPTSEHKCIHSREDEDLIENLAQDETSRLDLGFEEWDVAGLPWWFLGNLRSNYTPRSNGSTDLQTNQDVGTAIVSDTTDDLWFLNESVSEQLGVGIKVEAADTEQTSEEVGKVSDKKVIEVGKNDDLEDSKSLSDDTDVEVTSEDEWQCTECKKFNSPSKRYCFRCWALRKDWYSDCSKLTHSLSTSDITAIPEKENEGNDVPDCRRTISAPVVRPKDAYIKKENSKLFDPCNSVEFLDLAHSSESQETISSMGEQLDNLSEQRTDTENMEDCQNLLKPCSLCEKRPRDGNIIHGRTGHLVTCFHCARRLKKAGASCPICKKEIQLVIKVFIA
Target sequence (Q00987 whole entry, looked up): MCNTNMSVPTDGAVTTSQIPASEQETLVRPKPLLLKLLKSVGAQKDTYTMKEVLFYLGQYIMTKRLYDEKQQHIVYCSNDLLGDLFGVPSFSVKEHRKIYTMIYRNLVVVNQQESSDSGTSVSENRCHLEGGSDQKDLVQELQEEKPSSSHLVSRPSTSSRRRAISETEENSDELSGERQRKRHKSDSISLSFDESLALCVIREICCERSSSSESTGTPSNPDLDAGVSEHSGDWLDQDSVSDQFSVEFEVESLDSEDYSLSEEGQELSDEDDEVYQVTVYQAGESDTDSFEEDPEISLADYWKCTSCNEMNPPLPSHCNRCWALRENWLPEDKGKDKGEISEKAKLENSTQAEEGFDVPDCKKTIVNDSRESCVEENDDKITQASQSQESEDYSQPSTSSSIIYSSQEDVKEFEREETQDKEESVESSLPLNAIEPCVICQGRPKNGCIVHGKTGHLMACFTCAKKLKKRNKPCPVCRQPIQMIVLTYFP
Beta apoptosis: inhibitors of cytokine-induced beta cell apoptosis, primary screen, luminescence. INS-1E cytokine-induced death, ATP luminescence, 48 h; percent of positive-control rescue, neutral wells zero. protection from apoptosis, % (concentration not given with the values). 300,000 tested, 0.8% active. AID 435005, 2010;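 active = Every replicate reaches about 75%, or at least half do and their mean reaches it too, limit read from the data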;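 also: 0% = cytokine-treated negative control wells and 100% = positive control rescue; higher means more ATP so stronger rescue from cytokine killing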
SKKanGAS inh: S. pyogenes SKKanGAS growth inhibitors in kanamycin, primary screen, streptokinase expression inhibitor project, SKKanGAS strain, BacTiter-Glo luminescence; 6 h; inhibition, % at 7.5 µM; 300,000 tested, 1.3% active;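 active = mean replicate score, as percent of positive control median, at least 50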;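 also: strain carries kanamycin resistance gene driven by streptokinase promoter and grows in 40 µg/ml kanamycin; loss of luminescence reflects streptokinase promoter inhibition or plain growth inhibition; 0% = median of DMSO wells and 100% = positive control at its reference dose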
UPR CHOP act: activators of apoptotic CHOP UPR arm, primary screen, cell-based, CHO-CHOP luciferase reporter, luminescence, uHTS. UPR activation; percent of tunicamycin response over DMSO baseline. activation, % at 10 µM. 330,000 tested, 0.34% active;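 active = at 10 µM dose, activation of 40% or more, normalized to positive control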;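 also: 100% = tunicamycin at 10 µg/mL and 0% = DMSO alone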
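Assay system: CHO cells with stable CHOP pathway luciferase reporter; Buffer or medium: F12 plus 10% serum; Times: 16-18 h cell attachment, then 6 h compound exposure, 37 °C; Signal: luciferase luminescence; Read-out basis: percent activation relative to tunicamycin control; Control set: tunicamycin high control, DMSO low control.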
Mdm2 MdmX conf: Mdm2-MdmX complex disruptors, retested hits, confirmation, luminescence, single concentration; shares compounds with Mdm2-MdmX inh; AID 489028, 2010; inhibition, % at 8 µM; 10,000 tested, 55% active; Mdm2-MdmX binding, luminescent assay; in the data active = inhibition above about 40%
Full FLuc ctr: full-length luciferase signal inhibition, confirmation, counter-screen for Mdm2/MdmX interaction inhibitor project, cell-based, single concentration, SaOS-2. AID 504607, 2011. inhibition, % at 8 µM. SaOS-2 full-length luciferase counterscreen, luminescence. 6,200 tested, 77% active. shares compounds with Mdm2-MdmX inh;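 active = mean inhibition at 8 µM reaching about 37%, which flags the compound as non-specific, limit read from the data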;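 also: p53-null SaOS-2 cells with luciferase driven by a doxycycline-inducible promoter; compound on cells about two nights before reading with doxycycline added after day one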
An asterisk follows results filed as active.

`CCN(Cc1nc2ccccc2c(=O)[nH]1)C(=O)COc1ccccc1Cc1ccccc1` gave UPR XBP1 act -1.2, Mdm2-MdmX inh 33.9 and UPR CHOP act 0.3.
`COc1cccc(NC(=O)c2cc(-c3ccncc3)nc3c(C)cc(C)cc23)c1` gave CSC inhib 38.6, UPR XBP1 act -0.2, Mdm2-MdmX inh 22.3, Beta apoptosis 6.3, SKKanGAS inh 5.5 and UPR CHOP act -0.1.
`COc1ccc2c3n(nc2c1)CCN=C3c1cc(Cl)c(N)c(Cl)c1` gave CSC inhib 39.9, UPR XBP1 act 5.1, Mdm2-MdmX inh 64.8*, Beta apoptosis 16.4, UPR CHOP act 1.8, Mdm2 MdmX conf 62.2* and Full FLuc ctr 65.1*.
Screening COc1cccc(NC(=O)Nc2nnc(CC(=O)NCc3ccccc3)s2)c1 returned CSC inhib -18.5, UPR XBP1 act 0.1, Mdm2-MdmX inh 55.6*, Beta apoptosis -8.6, SKKanGAS inh -6.0, UPR CHOP act -1.0, Mdm2 MdmX conf 51.2* and Full FLuc ctr 35.1.
`Cc1[nH]n2c(=O)cc(-c3ccc([N+](=O)[O-])cc3)nc2c1-c1ccccc1` gave CSC inhib -8.8, UPR XBP1 act -0.4, Mdm2-MdmX inh 65.9*, Beta apoptosis 2.7, SKKanGAS inh 101.5*, UPR CHOP act 1.7, Mdm2 MdmX conf 66.5* and Full FLuc ctr 39.2*.
`Cc1ccc(NC(=O)CSc2nnc(C3CC3)n2CC2CCCO2)cc1C` (stereo unspecified) gave CSC inhib -2.7, UPR XBP1 act -5.3, Mdm2-MdmX inh 8.5, Beta apoptosis -7.8, SKKanGAS inh -0.7 and UPR CHOP act 2.2.
Screening CC1(OC(=O)C2CCCC2)C(=O)C=C2C=C(C3CC3)OC=C2C1=O (stereo unspecified) returned CSC inhib 7.9, UPR XBP1 act 15.5, Mdm2-MdmX inh 9.7, Beta apoptosis -4.2, SKKanGAS inh 9.9 and UPR CHOP act -0.3.
`CCOc1ccc(-c2cc(C(=O)NCCCn3ccnc3)c3cc(Br)ccc3n2)cc1` gave CSC inhib 11.1, UPR XBP1 act 10.9, Mdm2-MdmX inh 100.4*, Beta apoptosis 108.2*, SKKanGAS inh 7.3, UPR CHOP act 3.2 and Mdm2 MdmX conf 22.9.
For C#Cc1ccc2c(c1)COc1c3ccccc3nn1-2 the results were CSC inhib 11.3, UPR XBP1 act 6.2, Mdm2-MdmX inh -221.3, Beta apoptosis 15.1, SKKanGAS inh -1.9 and UPR CHOP act 1.5.
O=C1CC(NS(=O)(=O)c2cccnc2)CN1c1cccc(F)c1 (stereo unspecified) was read as CSC inhib -8.7, UPR XBP1 act -1.8, Mdm2-MdmX inh -3.6, Beta apoptosis 2.5, SKKanGAS inh 7.2 and UPR CHOP act -1.2.
`Cc1cccc2c(C(=O)N3CCN(c4ccccc4)CC3)cc(-c3ccncc3)nc12` gave CSC inhib 58.0, UPR XBP1 act 19.1, Mdm2-MdmX inh 57.2*, Beta apoptosis 10.5, SKKanGAS inh -9.5, UPR CHOP act -0.9, Mdm2 MdmX conf 75.4* and Full FLuc ctr 69.4*.
O=C(Cc1cccc([N+](=O)[O-])c1)Nc1ccc(C(=O)N2CCCCC2)cc1 was read as CSC inhib -10.2, UPR XBP1 act -2.1, Mdm2-MdmX inh 12.8, Beta apoptosis -5.2 and UPR CHOP act -0.5.
CCN(Cc1ccncc1)Cc1ccc(Br)cc1 was read as CSC inhib -14.2, UPR XBP1 act -0.3, Mdm2-MdmX inh 16.0, Beta apoptosis -8.5, SKKanGAS inh 9.4 and UPR CHOP act 0.4.
CC(=O)O[C@]1(C(C)=O)CC[C@H]2[C@@H]3C[C@H](C)C4=CC(=O)CC[C@]4(C)[C@H]3CC[C@@]21C was read as CSC inhib 3.4, UPR XBP1 act -6.7, Mdm2-MdmX inh 16.1, Beta apoptosis 3.9, SKKanGAS inh -3.8 and UPR CHOP act 0.1.
For CCN(CC(=O)Nc1cc(Cl)ccc1C)C(=O)COc1cccc2c1OC(C)(C)C2 the results were CSC inhib 0.7, UPR XBP1 act -4.6, Mdm2-MdmX inh 27.1, Beta apoptosis -2.3, SKKanGAS inh -5.6 and UPR CHOP act 2.6.
Cc1ccn(CC(=O)N2CCCC(N3CCN(Cc4ccc5c(c4)OCO5)CC3)C2)n1 (stereo unspecified) was read as CSC inhib 1.6, UPR XBP1 act -3.4, Mdm2-MdmX inh 22.8, Beta apoptosis -5.6, SKKanGAS inh 1.6 and UPR CHOP act 1.1.
Screening Cc1cc(C)c(C(=O)/C=C/c2ccc(C(C)C)cc2)c(=O)[nH]1 returned CSC inhib 83.6*, UPR XBP1 act 3.2, Mdm2-MdmX inh 85.7*, Beta apoptosis -31.1, SKKanGAS inh 3.4, UPR CHOP act -0.8, Mdm2 MdmX conf 97.2* and Full FLuc ctr 56.0*.
COc1ccccc1/C=C(\NC(=O)c1ccc(OC)c(OC)c1)C(=O)Nc1cc([N+](=O)[O-])ccc1C was read as CSC inhib 16.7, UPR XBP1 act -1.2, Mdm2-MdmX inh 58.9*, Beta apoptosis 1.5, SKKanGAS inh -0.2, UPR CHOP act -1.3 and Mdm2 MdmX conf 7.7.
Screening CCOC(=O)c1c(NC(=O)c2ccccc2N(C)S(=O)(=O)c2ccccc2)sc2c1CCCC2 returned CSC inhib 69.2, UPR XBP1 act -1.7, Mdm2-MdmX inh 55.0*, Beta apoptosis 24.6, SKKanGAS inh 3.2, UPR CHOP act 3.0, Mdm2 MdmX conf 60.4* and Full FLuc ctr 66.5*.
Screening Cc1ccc(Nc2cc(C)nc(-c3ccccc3)n2)cc1 returned CSC inhib 23.2, UPR XBP1 act 1.3, Mdm2-MdmX inh -66.0, Beta apoptosis -3.8, SKKanGAS inh -6.3 and UPR CHOP act 9.7.
CC(C)c1ccc(O)c(C(=O)c2cnn(-c3ccccc3)c2)c1 was read as CSC inhib 67.8, UPR XBP1 act -1.7, Mdm2-MdmX inh 19.1, Beta apoptosis 3.5, SKKanGAS inh -10.9 and UPR CHOP act -1.3.
